Measured values published in ChEMBL document CHEMBL4038314, “Synthetic Modification within the "RPRL" Region of Apelin Peptides: Impact on Cardiovascular Activity and Stability to Neprilysin and Plasma Degradation” (J Med Chem, 2017).
The source made the active and inactive calls. The calls are words filed in the database; no cut-off is given here. Starred links: 1 amine or outer side, 2 acyl side, 3 side chain; linkers in the order of their positions; H or OH if unused. Non-standard residues stand in square brackets, D forms with d. Residues, ends and D or L forms follow the SMILES beside them. Phe(4-Br) = N[C@@H](Cc1ccc(Br)cc1)C(=O)O; X1 = N=C(N)NCCCN(N[*:1])C(=O)[*:2]; αMeR = C[C@](N)(CCCNC(=N)N)C(=O)O; NMeL = CN[C@@H](CC(C)C)C(=O)O; αMeL = CC(C)C[C@](C)(N)C(=O)O; Nle = CCCC[C@H](N)C(=O)O; Aib = CC(C)(N)C(=O)O

How the values were obtained:
[1] = tested on: Mus musculus; assay: Cardiotoxicity in anesthetized mouse assessed as induction of tachycardia at 1.4 uM/kg, iv relative to control; format: toxicity, organism-based; conditions: in vivo, 1.4 µmol/kg
Outline: (§1)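 Mice under 1.5% isoflurane, body temperature held at 36 °C on a heating pad. Aorta cannulated via the right carotid artery with a 1.2F PV loop catheter to record arterial pressure and heart rate continuously. Peptide given systemically through the right internal jugular vein.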

[2] = molecular target: T1, Neprilysin (Homo sapiens, UniProt P08473); assay: Drug metabolism assessed as recombinant human NEP-medited peptide proteolysis at 1 mM up to 72 hrs by LC-MS analysis; format: ADME; conditions: 1000 µM
Outline: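 Recombinant human NEP, 3.1 nM final in 100 mM Tris, 100 mM NaCl, 10 μM ZnCl2, pH 7.5, preincubated 10 min at 37 °C. Then 5 μL of 1 mM peptide stock and dansyl-YVG internal standard added; incubated at 37 °C for up to 72 h. Extracted-ion LC−MS ratio of parent to standard compared with 0 h and converted to percent cleaved.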

[3] = molecular target: T1, Neprilysin; assay: Inhibition of recombinant human NEP using pyr-1-apelin-13 as substrate assessed as peptide degradation at 1 mM preincubated for 10 mins followed by substrate addition measured after 72 hrs by LC-MS analysis; conditions: 1000 µM
Outline: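 Recombinant human NEP, 3.1 nM in Tris/NaCl/10 μM ZnCl2 buffer, pH 7.5, preincubated 10 min at 37 °C with 5 μL of 1 mM analogue stock (equimolar to substrate) plus dansyl-YVG standard. Then 5 μL of 1 mM pyr-1-apelin-13 added. Aliquots taken at 0, 1, 4, 24 and 72 h and analysed by LC−MS; duplicate per time point.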

[4] = tested on: Heart; assay: Cardioprotective activity against Langendorff isolated mouse heart ischemia-reperfusion model assessed as improvement in LVDP at 1 uM administered for 10 mins during start of 40 mins reperfusion period post 30 mins ischemic induction; format: functional, tissue-based
Outline: (§2)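 Mouse hearts (heparinized, isoflurane 1.5−2%) excised and Langendorff-perfused at constant 80 mmHg with modified Krebs−Henseleit buffer, 37 °C, 95% O2/5% CO2, pH 7.4. After 10 min baseline, 30 min global ischemia, then 40 min reperfusion. Peptide at 1 μM given for the first 10 min of reperfusion, with saline sham and native apelin-17 as controls. Left ventricular function recorded continuously.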

[5] = tested on: Heart; assay: Cardioprotective activity against Langendorff isolated mouse heart ischemia-reperfusion model assessed as minimum derivative change in diastolic pressure over time at 1 uM administered for 10 mins during start of 40 mins reperfusion period post 30 mins ischemic induction; format: functional, tissue-based; outline: as §2
[6] = tested on: Mus musculus; assay: Cardiovascular activity in anesthetized mouse assessed as decrease in blood pressure at 1.4 uM/kg, iv relative to control; format: functional, organism-based; outline: as §1
[7] = tested on: Heart; assay: Cardioprotective activity against Langendorff isolated mouse heart ischemia-reperfusion model assessed as improvement in RPP at 1 uM administered for 10 mins during start of 40 mins reperfusion period post 30 mins ischemic induction; format: functional, tissue-based; outline: as §2
[8] = tested on: Heart; assay: Cardioprotective activity against Langendorff isolated mouse heart ischemia-reperfusion model assessed as maximum derivative change in systolic pressure over time at 1 uM administered for 10 mins during start of 40 mins reperfusion period post 30 mins ischemic induction; format: functional, tissue-based; outline: as §2
[9] = molecular target: T1, Neprilysin; assay: Drug degradation in human plasma assessed as NEP-mediated degradation by measuring amount of apelin remaining after 60 mins by RP-HPLC analysis; format: ADME; conditions: 1 h
Outline: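 Human plasma (20 μL) prewarmed to 37 °C, then 5 μL of 400 μM peptide added and incubated for set times; done in triplicate. Quenched with 10% aqueous TFA, dansyl-YVG internal standard added, and peptides recovered on a C18 spin column with 40% acetonitrile/0.1% TFA. Analysed by C18 RP-HPLC; peptide/standard peak-area ratio compared with the 0 min ratio.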

T1 sequence (P08473 whole entry): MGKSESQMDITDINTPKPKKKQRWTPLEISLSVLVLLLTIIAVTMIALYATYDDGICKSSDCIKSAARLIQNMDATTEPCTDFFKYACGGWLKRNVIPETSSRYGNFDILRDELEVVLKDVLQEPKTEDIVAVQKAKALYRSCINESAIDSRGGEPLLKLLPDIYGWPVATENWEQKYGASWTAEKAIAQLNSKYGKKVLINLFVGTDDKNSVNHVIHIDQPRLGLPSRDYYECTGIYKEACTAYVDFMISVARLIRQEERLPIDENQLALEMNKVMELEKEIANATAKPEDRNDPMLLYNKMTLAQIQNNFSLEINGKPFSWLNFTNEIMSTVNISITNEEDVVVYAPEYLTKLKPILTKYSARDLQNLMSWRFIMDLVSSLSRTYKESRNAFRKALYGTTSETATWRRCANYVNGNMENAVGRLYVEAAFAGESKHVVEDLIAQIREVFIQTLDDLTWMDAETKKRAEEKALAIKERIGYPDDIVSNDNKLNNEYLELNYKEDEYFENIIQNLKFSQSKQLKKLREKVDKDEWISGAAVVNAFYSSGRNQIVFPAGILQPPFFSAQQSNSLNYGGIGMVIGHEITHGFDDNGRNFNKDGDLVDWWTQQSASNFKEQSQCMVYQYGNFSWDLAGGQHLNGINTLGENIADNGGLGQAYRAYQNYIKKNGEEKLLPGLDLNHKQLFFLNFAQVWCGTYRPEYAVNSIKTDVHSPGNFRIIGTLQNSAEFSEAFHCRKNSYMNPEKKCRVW

| Compound | Activity [1] | Drug metabolism [2] | inhibition (INH) [3] | Activity [4] | Activity [5] | Activity [6] | Activity [7] | Activity [8] | Drug degradation [9] [%] |
| --- | --- | --- | --- | --- | --- | --- | --- | --- | --- |
| CCCC[C@H](NC(=O)[C@@H]1CCCN1C(=O)CNC(=O)[C@H](CCCCN)NC(=O)[C@H](Cc1c[nH]cn1)NC(=O)[C@H](CO)NC(=O)[C@H](CC(C)C)NC(=O)N(CCCNC(=N)N)NC(=O)[C@@H]1CCCN1C(=O)[C@H](CCCNC(=N)N)NC(=O)[C@H](CCC(N)=O)NC(=O)[C@H](CCCNC(=N)N)NC(=O)[C@H](CCCNC(=N)N)NC(=O)[C@H](Cc1ccccc1)NC(=O)[C@@H](N)CCCCN)C(=O)NC(C)(C)C(=O)N[C@@H](Cc1ccc(Br)cc1)C(=O)O (H-KFRRQRP[X1]LSHKGP[Nle][Aib][Phe(4-Br)]-OH) | Toxic | Metabolite_Notdetected | Not Active | Active | Active | Active | Active | Active | 94 |
| CCCC[C@H](NC(=O)[C@@H]1CCCN1C(=O)CNC(=O)[C@H](CCCCN)NC(=O)[C@H](Cc1c[nH]cn1)NC(=O)[C@H](CO)NC(=O)[C@H](CC(C)C)NC(=O)[C@](C)(CCCNC(=N)N)NC(=O)[C@@H]1CCCN1C(=O)[C@H](CCCNC(=N)N)NC(=O)[C@H](CCC(N)=O)NC(=O)[C@H](CCCNC(=N)N)NC(=O)[C@H](CCCNC(=N)N)NC(=O)[C@H](Cc1ccccc1)NC(=O)[C@@H](N)CCCCN)C(=O)NC(C)(C)C(=O)N[C@@H](Cc1ccc(Br)cc1)C(=O)O (H-KFRRQRP[αMeR]LSHKGP[Nle][Aib][Phe(4-Br)]-OH) | Toxic | Metabolite_Notdetected | Not Active | – | – | – | – | – | 55 |
| CCCC[C@H](NC(=O)[C@@H]1CCCN1C(=O)CNC(=O)[C@H](CCCCN)NC(=O)[C@H](Cc1c[nH]cn1)NC(=O)[C@H](CO)NC(=O)[C@H](CC(C)C)N(C)C(=O)[C@H](CCCNC(=N)N)NC(=O)[C@@H]1CCCN1C(=O)[C@H](CCCNC(=N)N)NC(=O)[C@H](CCC(N)=O)NC(=O)[C@H](CCCNC(=N)N)NC(=O)[C@H](CCCNC(=N)N)NC(=O)[C@H](Cc1ccccc1)NC(=O)[C@@H](N)CCCCN)C(=O)NC(C)(C)C(=O)N[C@@H](Cc1ccc(Br)cc1)C(=O)O (H-KFRRQRPR[NMeL]SHKGP[Nle][Aib][Phe(4-Br)]-OH) | Toxic | Metabolite_Notdetected | Not Active | Active | Active | Active | Active | Active | 47 |
| CCCC[C@H](NC(=O)[C@@H]1CCCN1C(=O)CNC(=O)[C@H](CCCCN)NC(=O)[C@H](Cc1c[nH]cn1)NC(=O)[C@H](CO)NC(=O)[C@@H](CC(C)C)NC(=O)[C@H](CCCNC(=N)N)NC(=O)[C@@H]1CCCN1C(=O)[C@H](CCCNC(=N)N)NC(=O)[C@@H]1CCC(=O)N1)C(=O)NC(C)(C)C(=O)N[C@@H](Cc1ccc(Br)cc1)C(=O)O | – | Metabolite_Notdetected | Not Active | – | – | inactive | – | – | 22 |
| CCCC[C@H](NC(=O)[C@@H]1CCCN1C(=O)CNC(=O)[C@H](CCCCN)NC(=O)[C@H](Cc1c[nH]cn1)NC(=O)[C@H](CO)NC(=O)[C@H](CC(C)C)NC(=O)[C@H](CCCNC(=N)N)NC(=O)[C@@H]1CCCN1C(=O)[C@H](CCCNC(=N)N)NC(=O)[C@H](CCC(N)=O)NC(=O)[C@H](CCCNC(=N)N)NC(=O)[C@H](CCCNC(=N)N)NC(=O)[C@H](Cc1ccccc1)NC(=O)[C@@H](N)CCCCN)C(=O)NC(C)(C)C(=O)N[C@@H](Cc1ccc(Br)cc1)C(=O)O (H-KFRRQRPRLSHKGP[Nle][Aib][Phe(4-Br)]-OH) | Toxic | Metabolite_Detected | – | – | – | Active | – | – | 35 |
| CSCC[C@H](NC(=O)[C@@H]1CCCN1C(=O)CNC(=O)[C@H](CCCCN)NC(=O)[C@H](Cc1cnc[nH]1)NC(=O)[C@H](CO)NC(=O)[C@H](CC(C)C)NC(=O)[C@H](CCCNC(=N)N)NC(=O)[C@@H]1CCCN1C(=O)[C@H](CCCNC(=N)N)NC(=O)[C@@H]1CCC(=O)N1)C(=O)N1CCC[C@H]1C(=O)N[C@@H](Cc1ccccc1)C(=O)O | – | Metabolite_Detected | – | – | – | – | – | – | 12 |
| CSCC[C@H](NC(=O)[C@@H]1CCCN1C(=O)CNC(=O)[C@H](CCCCN)NC(=O)[C@H](Cc1cnc[nH]1)NC(=O)[C@H](CO)NC(=O)[C@H](CC(C)C)NC(=O)[C@H](CCCNC(=N)N)NC(=O)[C@@H]1CCCN1C(=O)[C@H](CCCNC(=N)N)NC(=O)[C@H](CCC(N)=O)NC(=O)[C@H](CCCNC(=N)N)NC(=O)[C@H](CCCNC(=N)N)NC(=O)[C@H](Cc1ccccc1)NC(=O)[C@@H](N)CCCCN)C(=O)N1CCC[C@H]1C(=O)N[C@@H](Cc1ccccc1)C(=O)O | Toxic | Metabolite_Detected | – | Active | Active | Active | Active | Active | 39 |
| CCCC[C@H](NC(=O)[C@@H]1CCCN1C(=O)CNC(=O)[C@H](CCCCN)NC(=O)[C@H](Cc1c[nH]cn1)NC(=O)[C@H](CO)NC(=O)[C@H](CC(C)C)NC(=O)[C@](C)(CCCNC(=N)N)NC(=O)[C@@H]1CCCN1C(=O)[C@H](CCCNC(=N)N)NC(=O)[C@@H]1CCC(=O)N1)C(=O)NC(C)(C)C(=O)N[C@@H](Cc1ccc(Br)cc1)C(=O)O | – | Metabolite_Notdetected | Not Active | – | – | – | – | – | 62 |
| CCCC[C@H](NC(=O)[C@@H]1CCCN1C(=O)CNC(=O)[C@H](CCCCN)NC(=O)[C@H](Cc1c[nH]cn1)NC(=O)[C@H](CO)NC(=O)N(CC(C)C)NC(=O)[C@H](CCCNC(=N)N)NC(=O)[C@@H]1CCCN1C(=O)[C@H](CCCNC(=N)N)NC(=O)[C@@H]1CCC(=O)N1)C(=O)NC(C)(C)C(=O)N[C@@H](Cc1ccc(Br)cc1)C(=O)O | – | Metabolite_Notdetected | Not Active | inactive | inactive | – | inactive | inactive | 2 |
| CCCC[C@H](NC(=O)[C@@H]1CCCN1C(=O)CNC(=O)[C@H](CCCCN)NC(=O)[C@H](Cc1c[nH]cn1)NC(=O)[C@H](CO)NC(=O)[C@](C)(CC(C)C)NC(=O)[C@H](CCCNC(=N)N)NC(=O)[C@@H]1CCCN1C(=O)[C@H](CCCNC(=N)N)NC(=O)[C@H](CCC(N)=O)NC(=O)[C@H](CCCNC(=N)N)NC(=O)[C@H](CCCNC(=N)N)NC(=O)[C@H](Cc1ccccc1)NC(=O)[C@@H](N)CCCCN)C(=O)NC(C)(C)C(=O)N[C@@H](Cc1ccc(Br)cc1)C(=O)O (H-KFRRQRPR[αMeL]SHKGP[Nle][Aib][Phe(4-Br)]-OH) | Toxic | Metabolite_Notdetected | Not Active | – | – | – | – | – | 48 |
| CCCC[C@H](NC(=O)[C@@H]1CCCN1C(=O)CNC(=O)[C@H](CCCCN)NC(=O)[C@H](Cc1c[nH]cn1)NC(=O)[C@H](CO)NC(=O)[C@@H](CC(C)C)NC(=O)[C@H](CCCNC(=N)N)NC(=O)[C@@H]1CCCN1C(=O)[C@H](CCCNC(=N)N)NC(=O)[C@H](CCC(N)=O)NC(=O)[C@H](CCCNC(=N)N)NC(=O)[C@H](CCCNC(=N)N)NC(=O)[C@H](Cc1ccccc1)NC(=O)[C@@H](N)CCCCN)C(=O)NC(C)(C)C(=O)N[C@@H](Cc1ccc(Br)cc1)C(=O)O (H-KFRRQRPR[dL]SHKGP[Nle][Aib][Phe(4-Br)]-OH) | Toxic | Metabolite_Notdetected | Not Active | – | – | – | – | – | 80 |
